ChEMBL document CHEMBL3739379, “Anti-Candida activity and cytotoxicity of a large library of new N-substituted-1,3-thiazolidin-4-one derivatives” (Eur J Med Chem, 2016)
Converted amounts (≈) assume the structure as drawn.

Columns and labels:
Type in all cases: functional
Enterococcus faecalis = assay: Antibacterial activity against […] faecalis after 18 to 22 hrs by broth microdilution method
How it was run: (§1)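 Broth microdilution per NCCLS in Mueller-Hinton II broth; isolates subcultured for purity. Compounds dissolved in DMSO, serial dilutions 256 to 0.5 µg/mL; inoculum 10^5/mL. Controls: organism without compound, medium only. Incubation 18 to 22 h at 35 °C. MIC is the lowest concentration giving complete growth inhibition, read by unaided eye.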

Candida parapsilosis = assay: Antifungal activity against Candida parapsilosis clinical isolate after 24 hrs by sabouraud dextrose broth based microdilution method; details: Lodderomyces parapsilosis
How it was run: (§2)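 Clinical isolates identified by conventional methods and subcultured for purity. Broth microdilution per NCCLS in Sabouraud dextrose broth; compounds dissolved in DMSO and serially diluted; inoculum 10^3/mL. Controls: fungi without compound, medium only. Incubated 24 h at 37 °C. MIC is the lowest concentration with complete growth inhibition by unaided eye. Values are geometric means over isolates per species.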

Proteus mirabilis = assay: Antibacterial activity against Proteus mirabilis after 18 to 22 hrs by broth microdilution method; how it was run: as §1
Escherichia coli = assay: Antibacterial activity against Escherichia coli at after 18 to 22 hrs by broth microdilution method; how it was run: as §1
Staphylococcus aureus = assay: Antibacterial activity against Staphylococcus aureus after 18 to 22 hrs by broth microdilution method; how it was run: as §1
[1] = test system: Staphylococcus haemolyticus; assay: Antibacterial activity against Staphylococcus haemolyticus after 18 to 22 hrs by broth microdilution method; how it was run: as §1
Nakaseomyces glabratus = assay: Antifungal activity against Candida glabrata clinical isolate after 24 hrs by sabouraud dextrose broth based microdilution method; how it was run: as §2
Pichia kudriavzevii = assay: Antifungal activity against Candida krusei clinical isolate after 24 hrs by sabouraud dextrose broth based microdilution method; how it was run: as §2
Klebsiella oxytoca = assay: Antibacterial activity against Klebsiella oxytoca after 18 to 22 hrs by broth microdilution method; how it was run: as §1
[Candida] sake = Antifungal activity against Candida sake clinical isolate after 24 hrs by sabouraud dextrose broth based microdilution method; details: Fermentozyma sake; how it was run: as §2
Enterobacter sp. = assay: Antibacterial activity against Enterobacter sp. after 18 to 22 hrs by broth microdilution method; how it was run: as §1
Staphylococcus warneri = assay: Antibacterial activity against Staphylococcus warneri after 18 to 22 hrs by broth microdilution method; how it was run: as §1
Candida albicans = assay: Antifungal activity against Candida albicans clinical isolate after 24 hrs by sabouraud dextrose broth based microdilution method; how it was run: as §2
Candida tropicalis = assay: Antifungal activity against Candida tropicalis clinical isolate after 24 hrs by sabouraud dextrose broth based microdilution method; how it was run: as §2

Row | MIC (Enterococcus faecalis) [µg/mL] | MIC (Candida parapsilosis) [µg/mL] | MIC (Proteus mirabilis) [µg/mL] | MIC (Escherichia coli) [µg/mL] | MIC (Staphylococcus aureus) [µg/mL] | MIC (Nakaseomyces glabratus) [µg/mL] | MIC (Pichia kudriavzevii) [µg/mL] | MIC (Klebsiella oxytoca) [µg/mL] | MIC ([Candida] sake) [µg/mL] | MIC (Enterobacter sp.) [µg/mL] | MIC (Staphylococcus warneri) [µg/mL] | MIC (Candida albicans) [µg/mL] | MIC (Candida tropicalis) [µg/mL] | Compound | MIC [1] [µg/mL]
1 | > 256 | 8 (≈ 23.1 µM) | > 256 | > 256 | > 256 | 32 (≈ 92.4 µM) | 16 (≈ 46.2 µM) | > 256 | 16 (≈ 46.2 µM) | > 256 | > 256 | 8 (≈ 23.1 µM) | 8 (≈ 23.1 µM) | O=C1CS/C(=N\N=C2CCCCC2)N1Cc1ccc([N+](=O)[O-])cc1 | > 256
2 | > 256 | 256 (≈ 680 µM) | > 256 | > 256 | > 256 | 2 (≈ 5.31 µM) | 128 (≈ 340 µM) | > 256 | 256 (≈ 680 µM) | > 256 | > 256 | 4 (≈ 10.6 µM) | 128 (≈ 340 µM) | CCCCCC/C(C)=N/N=C1\SCC(=O)N1Cc1ccc([N+](=O)[O-])cc1 | > 256
3 | > 256 | 16 (≈ 40.2 µM) | > 256 | > 256 | > 256 | 32 (≈ 80.3 µM) | 8 (≈ 20.1 µM) | > 256 | 16 (≈ 40.2 µM) | > 256 | > 256 | 256 (≈ 643 µM) | 16 (≈ 40.2 µM) | O=C1CS/C(=N\N=C\c2ccc3c(c2)OCO3)N1Cc1ccc([N+](=O)[O-])cc1 | > 256
4 | > 256 | 8 (≈ 22.2 µM) | > 256 | > 256 | > 256 | 16 (≈ 44.4 µM) | 8 (≈ 22.2 µM) | > 256 | 4 (≈ 11.1 µM) | > 256 | > 256 | 32 (≈ 88.8 µM) | 32 (≈ 88.8 µM) | CC1CCC(=N/N=C2\SCC(=O)N2Cc2ccc([N+](=O)[O-])cc2)CC1 (centres undefined) | > 256
5 | > 256 | 8 (≈ 22.3 µM) | > 256 | > 256 | > 256 | 32 (≈ 89.3 µM) | 4 (≈ 11.2 µM) | > 256 | 8 (≈ 22.3 µM) | > 256 | > 256 | 32 (≈ 89.3 µM) | 16 (≈ 44.6 µM) | C/C(=N\N=C1/SCC(=O)N1Cc1ccc([N+](=O)[O-])cc1)c1ccco1 | > 256
6 | > 256 | 4 (≈ 10.8 µM) | > 256 | > 256 | > 256 | 32 (≈ 86.6 µM) | 32 (≈ 86.6 µM) | > 256 | 4 (≈ 10.8 µM) | > 256 | > 256 | 4 (≈ 10.8 µM) | 4 (≈ 10.8 µM) | C/C(=N\N=C1/SCC(=O)N1Cc1ccc([N+](=O)[O-])cc1)c1ccccn1 | > 256
7 | > 256 | 16 (≈ 44.4 µM) | > 256 | > 256 | > 256 | 32 (≈ 88.8 µM) | 2 (≈ 5.55 µM) | > 256 | 4 (≈ 11.1 µM) | > 256 | > 256 | 16 (≈ 44.4 µM) | 4 (≈ 11.1 µM) | CC1CCCC/C1=N\N=C1/SCC(=O)N1Cc1ccc([N+](=O)[O-])cc1 (centres undefined) | > 256
8 | > 256 | 128 (≈ 383 µM) | > 256 | > 256 | > 256 | 8 (≈ 23.9 µM) | 32 (≈ 95.7 µM) | > 256 | 2 (≈ 5.98 µM) | > 256 | > 256 | 2 (≈ 5.98 µM) | 8 (≈ 23.9 µM) | CCC(CC)=N/N=C1\SCC(=O)N1Cc1ccc([N+](=O)[O-])cc1 | > 256
9 | > 256 | 4 (≈ 10.9 µM) | > 256 | > 256 | > 256 | 32 (≈ 86.9 µM) | 8 (≈ 21.7 µM) | > 256 | 2 (≈ 5.43 µM) | > 256 | > 256 | 4 (≈ 10.9 µM) | 2 (≈ 5.43 µM) | C/C(=N\N=C1/SCC(=O)N1Cc1ccc([N+](=O)[O-])cc1)c1ccccc1 | > 256
10 | > 256 | 64 (≈ 185 µM) | > 256 | > 256 | > 256 | 16 (≈ 46.2 µM) | 256 (≈ 739 µM) | > 256 | 256 (≈ 739 µM) | > 256 | > 256 | 2 (≈ 5.77 µM) | 128 (≈ 370 µM) | CC1CC/C(=N\N=C2/SCC(=O)N2Cc2ccc([N+](=O)[O-])cc2)C1 (centres undefined) | > 256
11 | > 256 | 8 (≈ 23.1 µM) | > 256 | > 256 | > 256 | 16 (≈ 46.2 µM) | 2 (≈ 5.77 µM) | > 256 | 2 (≈ 5.77 µM) | > 256 | > 256 | 4 (≈ 11.5 µM) | 2 (≈ 5.77 µM) | CC1CCC/C1=N\N=C1/SCC(=O)N1Cc1ccc([N+](=O)[O-])cc1 (centres undefined) | > 256
12 | > 256 | 8 (≈ 22.2 µM) | > 256 | > 256 | > 256 | 32 (≈ 88.8 µM) | 4 (≈ 11.1 µM) | > 256 | 4 (≈ 11.1 µM) | > 256 | > 256 | 128 (≈ 355 µM) | 16 (≈ 44.4 µM) | O=C1CS/C(=N\N=C2CCCCCC2)N1Cc1ccc([N+](=O)[O-])cc1 | > 256
13 | > 256 | 16 (≈ 47.8 µM) | > 256 | > 256 | > 256 | 2 (≈ 5.98 µM) | 16 (≈ 47.8 µM) | > 256 | 8 (≈ 23.9 µM) | > 256 | > 256 | 2 (≈ 5.98 µM) | 64 (≈ 191 µM) | CCC/C(C)=N/N=C1\SCC(=O)N1Cc1ccc([N+](=O)[O-])cc1 | > 256
14 | > 256 | 2 (≈ 5.34 µM) | > 256 | > 256 | > 256 | 2 (≈ 5.34 µM) | 2 (≈ 5.34 µM) | > 256 | 8 (≈ 21.4 µM) | > 256 | > 256 | 8 (≈ 21.4 µM) | 4 (≈ 10.7 µM) | C/C(=N\N=C1/SCC(=O)N1Cc1ccc([N+](=O)[O-])cc1)c1cccs1 | > 256
15 | > 256 | 32 (≈ 85.5 µM) | > 256 | > 256 | > 256 | 16 (≈ 42.7 µM) | 2 (≈ 5.34 µM) | > 256 | 32 (≈ 85.5 µM) | > 256 | > 256 | 4 (≈ 10.7 µM) | 32 (≈ 85.5 µM) | C/C(=N\N=C1/SCC(=O)N1Cc1ccc([N+](=O)[O-])cc1)C1CCCCC1 | > 256
16 | > 256 | 16 (≈ 44.1 µM) | > 256 | > 256 | > 256 | 8 (≈ 22.1 µM) | 16 (≈ 44.1 µM) | > 256 | 2 (≈ 5.52 µM) | > 256 | > 256 | 2 (≈ 5.52 µM) | 2 (≈ 5.52 µM) | CCCC/C(CC)=N/N=C1\SCC(=O)N1Cc1ccc([N+](=O)[O-])cc1 | > 256
17 | > 256 | 16 (≈ 46.5 µM) | > 256 | > 256 | > 256 | 8 (≈ 23.2 µM) | 16 (≈ 46.5 µM) | > 256 | 2 (≈ 5.81 µM) | > 256 | > 256 | 4 (≈ 11.6 µM) | 2 (≈ 5.81 µM) | O=C1CS/C(=N\N=C\c2ccco2)N1Cc1ccc([N+](=O)[O-])cc1 | > 256
18 | > 256 | 32 (≈ 92.4 µM) | > 256 | > 256 | > 256 | 8 (≈ 23.1 µM) | 32 (≈ 92.4 µM) | > 256 | 8 (≈ 23.1 µM) | > 256 | > 256 | 4 (≈ 11.5 µM) | 8 (≈ 23.1 µM) | C=CCC/C(C)=N/N=C1\SCC(=O)N1Cc1ccc([N+](=O)[O-])cc1 | > 256
19 | > 256 | 2 (≈ 6.24 µM) | > 256 | > 256 | > 256 | 2 (≈ 6.24 µM) | 2 (≈ 6.24 µM) | > 256 | 8 (≈ 25 µM) | > 256 | > 256 | 2 (≈ 6.24 µM) | 128 (≈ 400 µM) | CC/C(C)=N/N=C1\SCC(=O)N1Cc1ccc([N+](=O)[O-])cc1 | > 256
20 | > 256 | 32 (≈ 90 µM) | > 256 | > 256 | > 256 | 32 (≈ 90 µM) | 128 (≈ 360 µM) | > 256 | 32 (≈ 90 µM) | > 256 | > 256 | 256 (≈ 720 µM) | 256 (≈ 720 µM) | O=C1CS/C(=N\N=C\c2cccnc2)N1Cc1ccc([N+](=O)[O-])cc1 | > 256
21 | > 256 | 16 (≈ 42.7 µM) | > 256 | > 256 | > 256 | 16 (≈ 42.7 µM) | 16 (≈ 42.7 µM) | > 256 | 16 (≈ 42.7 µM) | > 256 | > 256 | 4 (≈ 10.7 µM) | 8 (≈ 21.4 µM) | O=C1CS/C(=N\N=C2CCCCCCC2)N1Cc1ccc([N+](=O)[O-])cc1 | > 256
